Env fusion inh: inhibitors of HIV Env-mediated cell fusion. HeLa-JRFL Env/CEM21 cell fusion, luciferase. inhibition, % at 12.3 µM. 1.1% of 360,000 active. AID 651610;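 active means mean replicate inhibition score of at least 50 and every replicate individually at or above 50; inconclusive means only one of the two criteria met; inactive means mean below 50 and not all replicates reaching 50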;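 further: 0% = plate neutral controls and 100% = maraviroc near 300 nM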
dFosB activator: activators of mouse delta FosB homodimer | purified delta FosB, TAMRA-CDK5 oligo fluorescence polarization; percent of positive-control signal above neutral wells | 0.99% of 340,000 active | P13346 | activation, % at 25 µM;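 active means mean activation above about 17%, with every replicate also reaching it, limit read from the data, passing the limit was not always enough; inconclusive means only one of the two conditions met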
Target sequence (P13346 whole entry, looked up): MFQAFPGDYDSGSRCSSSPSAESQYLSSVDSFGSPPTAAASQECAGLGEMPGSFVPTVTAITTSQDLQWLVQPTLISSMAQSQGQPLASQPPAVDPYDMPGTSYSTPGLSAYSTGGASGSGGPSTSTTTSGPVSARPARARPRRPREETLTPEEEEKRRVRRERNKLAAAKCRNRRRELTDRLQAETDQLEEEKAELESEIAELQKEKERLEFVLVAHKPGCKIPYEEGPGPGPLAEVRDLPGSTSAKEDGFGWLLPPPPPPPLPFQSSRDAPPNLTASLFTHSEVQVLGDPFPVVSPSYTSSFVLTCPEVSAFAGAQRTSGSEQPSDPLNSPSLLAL
INS-1E GSIS act: GLuc luminescence reporter in INS-1E cells, primary screen for activators of glucose-dependent secretion of insulin; INS-1E GLuc reporter insulin secretion, 2-3 h; activation, % at 16.6 µM; 0.61% of 370,000 active; AID 743287;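 active means lowest replicate activation of at least 40%, so every replicate reaches that level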;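 further: 0% = median of neutral control wells and 100% = median of IBMX positive control wells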
Rtt109 HAT inh: inhibitors of Candida albicans Rtt109/Vps75 histone acetyltransferase | purified Rtt109/Vps75, ThioGlo CoA-SH fluorescence, 4 h | inhibition, % at 34.9 µM | 0.16% of 330,000 active;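 active means inhibition of at least 50% in every replicate; inconclusive means best replicate reaches 50% inhibition but some replicates fall short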
miR122 inh: inhibitors of miR-122 in Huh7 cells | Huh7 miR-122 Renilla luciferase sensor, 48 h; neutral wells = 0, positive control = 100 | activation (reporter increase), % at 12.5 µM | 0.3% of 340,000 active | AID 602342;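 active means mean replicate activation score at least 90 and every replicate individually at or above 90; inconclusive means only one of the two criteria met; inactive means neither criterion met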;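 further: higher luciferase means less miR-122 activity so hits act as miR-122 inhibitors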
Cneo AK release: causes C. neoformans cell lysis | adenylate kinase release luminescence, 4 h; normalised: neutral wells 0, clomiphene wells 100 | AID 651654 | 0.2% of 360,000 active | lysis activity, % at 15 µM;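 active means mean lysis activity across replicates of at least 80%, whatever share of replicates individually reach that level; inactive means mean lysis activity below 80%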
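Signal: Adenylate kinase release luminescence | Assay system: Log-phase Cryptococcus neoformans yeast cells | Input: Cells at 5 × 10^6 per mL | Buffer or medium: Fresh YPD growth medium | Compound: Single dose | Schedule: Static 4 h at 37 °C with compound, 1 h detection | Controls: Clomiphene | Read-out: Luminescence rise reflecting yeast cell lysis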
Numbers without * were called inactive; ? = inconclusive; . = no result given; [ ] = dose if it differs, or a comment. This is a sample that favours compounds with a hit; in the whole collection about 2.4% have one here.

SMILES | Env fusion inh | dFosB activator | INS-1E GSIS act | Rtt109 HAT inh | miR122 inh | Cneo AK release
Cn1cccc1CN1CCN(C(=O)COc2ccccc2)CC1 | . | -3 | . | -7 | -5 | 3
CCN(CC)P(=O)(NC(=O)C(Cl)(Cl)Cl)N(CC)CC.[Cl-].[Cl-].[Cl-].[Nd+3] | -6 | 41* | -2 | -1 | 3 | .
COC(=O)C1=C(c2cc3ccccc3o2)C[C@@H]2CC[C@H]1N2C(=O)NCc1cccc2ccccc12 | 101* | 1 | 1 | 10 | 7 | 1
O=C1NC2C(=CC(O)C(O)C2O)c2cc3c(cc21)OCO3 (stereo unspecified) | 100* | 7 | -19 | -4 | -5 | .
CC(Cc1ccsc1)NCc1cn[nH]c1-c1ccc(F)cc1F (stereo unspecified) | 63* | -10 | 11 | -7 | 1 | 9
CCCNC(=O)N1[C@@H]2c3ccc(-c4cccc(C(=O)N(C)C)c4)c(=O)n3C[C@H]1[C@H](CO)[C@H]2C(=O)O | . | . | 10 | . | . | .
O=c1[nH]c(=S)n(Cc2ccc(F)cc2)c(O)c1C=NCc1ccc2c(c1)OCO2 | -3 | 40* | 2 | -5 | . | .
COc1ccc(-c2[nH]ncc2CNC(C)Cc2ccsc2)c(F)c1 (stereo unspecified) | 44 | -4 | 3 | -3 | . | .
CCOc1ccc(N=Cc2c(O)n(CCc3ccc(OC)c(OC)c3)c(=O)[nH]c2=O)cc1 | -4 | 3 | -10 | -5 | . | .
C[C@H]1CCC/C=C/[C@@H]2C[C@H](O)C[C@H]2[C@@H](O)/C=C/C(=O)O1 | 82* | 3 | -21 | 4 | -12 | .
O=c1cccc2n1CC1CC2CN(c2nc(N3CCCCC3)nc(N3CCCCC3)n2)C1 (stereo unspecified) | 82* | -6 | -23 | 2 | . | .
CC[C@H]1C=C(C(=O)N[C@@]2(C(=O)O)C[C@H]2CC)[C@H]2CCC(=O)[C@H]2C1 | -4[16.7 µM] | . | . | . | . | 9
CC1OC(OC2C=C3CCC4C(CCC5(C)C(c6ccc(=O)oc6)CCC45O)C3(C)CC2)C(O)C(OC2OC(CO)C(O)C(O)C2O)C1O (stereo unspecified) | 63* | -11 | -3 | 4 | -9 | .
CN(CC1COc2ccccc2O1)c1nc(-c2cccnc2)nc2ccccc12 (stereo unspecified) | 65* | -7 | -30 | -1 | 15 | 13
O=c1c(C=NCCN2CCNCC2)c(O)n(C2CCCCC2)c(=O)n1C1CCCCC1 | . | 41* | . | -1 | -5 | 6
COc1ccc(CCn2c(O)c(C=Nc3ccc(NC(C)=O)cc3)c(=O)[nH]c2=O)cc1OC | -8 | 23* | 23 | -9 | 0 | 6
c1ccc(-c2cc(-c3ccccc3)[n+](-c3ccccc3)c(-c3ccccc3)c2)cc1 | 80* | -13 | -49 | 1 | -59 | -1
CC(=O)OC1CC2(O)C3CCC4CC(O)CCC4(C)C3CCC2(C)C1C1=CC(=O)OC1 (stereo unspecified) | 102* | 2 | -1 | -6 | 12 | .
CC(C)NC(=O)N1C[C@@H]2C(c3ccc(Br)cc3)[C@H](C1)N2C (stereo partly specified) | . | . | 22 | . | . | .
Cc1cccc(-n2c(O)c(/C=C3/C(c4ccccc4)=Nc4ccccc43)c(=O)[nH]c2=O)c1 | 92* | -18 | -18 | 17 | 38 | .
CN1CCN(c2ccc(N)c(N3CCN(C)CC3)c2)CC1 | . | 56* | . | 0 | -2 | .
Cc1oc(-c2ccccc2Cl)nc1CN1C(=O)CN=C(c2ccccc2)c2ccccc21 | 15 | -4 | . | 12 | -9 | 1
N=C1c2ccccc2CN1CC(=O)c1ccccc1 | -87 | -7 | -30 | -5 | . | .
NC(Cc1ccc(O)cc1)C(=O)NN=Cc1ccc(N(CCCl)CCCl)cc1 (stereo unspecified) | -4 | 32* | . | -9 | 5 | 0
O=C(Cc1cccnc1)N1CCCCN2[C@H](C1)[C@H](c1ccc(/C=C/c3ccccc3)cc1)[C@@H]2CO | . | . | -13 | . | 18[16.7 µM] | 1
